In ChEMBL document CHEMBL4613292, “5,6-Dihydroxypyrimidine Scaffold to Target HIV-1 Nucleocapsid Protein” (ACS Med Chem Lett, 2020):
Activity calls are given as the source filed them. No cut-off for these calls is given here.

Columns and labels:
[1] = Half life in C57BL/6 mouse at 2 mg/kg, iv or 5 mg/kg, po administered as single dose measured up to 24 hrs by LC-MS/MS analysis; format: ADME, organism-based; conditions: in vivo
Cytochrome P450 1A2 = target: T1, Cytochrome P450 1A2 (Homo sapiens, UniProt P05177); test: Inhibition of human microsomal CYP1A2 expressed in baculovirus infected insect cells using luciferin-1A2 as substrate preincubated with enzyme-substrate mixture for 30 mins followed by further incubation with NADPH for 30 mins by CYP450 luciferase Glo assay; format: ADME
T1 sequence (P05177 whole entry): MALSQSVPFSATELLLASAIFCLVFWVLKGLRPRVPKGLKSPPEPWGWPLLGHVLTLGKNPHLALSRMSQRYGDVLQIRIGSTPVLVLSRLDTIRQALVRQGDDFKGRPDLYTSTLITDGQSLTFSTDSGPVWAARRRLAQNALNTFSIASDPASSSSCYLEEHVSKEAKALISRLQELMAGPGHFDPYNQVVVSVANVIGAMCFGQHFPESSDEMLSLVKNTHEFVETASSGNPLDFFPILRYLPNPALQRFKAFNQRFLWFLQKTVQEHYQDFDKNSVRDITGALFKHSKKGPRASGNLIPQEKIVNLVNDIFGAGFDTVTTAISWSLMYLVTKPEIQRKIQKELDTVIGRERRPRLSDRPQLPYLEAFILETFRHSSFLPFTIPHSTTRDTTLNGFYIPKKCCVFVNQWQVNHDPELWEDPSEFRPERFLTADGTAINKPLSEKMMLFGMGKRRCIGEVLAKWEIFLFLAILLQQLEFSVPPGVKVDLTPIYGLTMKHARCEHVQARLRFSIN

[2] = tested on: Human immunodeficiency virus 1; test: Antiviral activity against wild-type HIV1 NL4-3 infected in human TZM-bl cells infected with supernatants from virus-infected human MT2 cells treated with compound for 48 to 72 hrs assessed as reduction in viral replication after 2 days by bright Glo-luciferase reporter gene assay based BiCycle assay; format: functional, organism-based; conditions: Human immunodeficiency virus 1, NL4-3, TZM
In short: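 Two-round cell assay over the full replication cycle: MT-2 T cells are infected with wild-type reference strain NL4-3 in the first round, and reporter TZM-bl cells are infected in the second round. Values are given as mean ± deviation.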

[3] = Half life in mouse hepatocytes at 3 uM by LC-MS/MS analysis; format: ADME, cell-based, Hepatocyte
[4] = Half life in human hepatocytes at 3 uM by LC-MS/MS analysis; format: ADME, cell-based, Hepatocyte
[5] = tested on: Human immunodeficiency virus 1; test: Antiviral activity against NNRTI-resistant HIV1 12231; format: functional, organism-based; conditions: Human immunodeficiency virus 1, 12231
[6] = Selectivity index, ratio of CC50 for human PBMC cells stimulated with phytohemagglutinin and interleukin-2 assessed as reduction in cell viability measured after 7 days by MTS assay to EC50 for wild-type HIV1 NL4-3 infected in human TZM-bl cells infected with supernatants from virus-infected human MT2 cells treated with compound for 48 to 72 hrs assessed as reduction in viral replication after 2 days by bright Glo-luciferase reporter gene assay based BiCycle assay; format: toxicity; conditions: read-out: Ratio CC50/EC50
In short: (§1)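 Selectivity index is CC50 from the respective cytotoxicity assay (HeLa or PBMC) divided by EC50 from the two-round MT-2/TZM-bl NL4-3 assay.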

[7] = tested on: Human immunodeficiency virus 1; test: Antiviral activity against NRTI-resistant HIV1 7401; format: functional, organism-based; conditions: Human immunodeficiency virus 1, 7401
[8] = target: Voltage-gated inwardly rectifying potassium channel KCNH2 (Homo sapiens, UniProt Q12809); test: Displacement of Tracer Red from human ERG measured after 4 hrs by fluorescence polarization assay
[9] = tested on: Human immunodeficiency virus 1; test: Antiviral activity against INI-resistant HIV1 11845; format: functional, organism-based; conditions: Human immunodeficiency virus 1, 11845
[10] = Volume of distribution at steady state in C57BL/6 mouse at 2 mg/kg, iv or 5 mg/kg, po administered as single dose measured up to 24 hrs by LC-MS/MS analysis; format: ADME, organism-based; conditions: in vivo, read-out: Vdss
[11] = target: Human immunodeficiency virus type 1 integrase (Human immunodeficiency virus 1) (UniProt Q7ZJM1); test: Inhibition of wild type recombinant HIV1 His6-tagged integrase expressed in Escherichia coli BL21 using 18 nucleotide 3'-biotin labeled DNA acceptor as substrate upto 10 uM preincubated for 1 hr followed by substrate addition and further incubated for 90 mins in presence of recombinant LEDGF/p75 by HTRF assay
[12] = tested on: Human immunodeficiency virus 1; test: Ratio of IC50 for PI-resistant HIV1 11808 Nucleocapsid protein (11 to 55 residues) using Alexa488-5'-cTAR-3'-Dabcyl oligonucleotide as substrate to IC50 for HIV1 Nucleocapsid protein (11 to 55 residues) assessed as reduction in NC-induced cTAR DNA destabilization by measuring intrinsic fluorescence using Alexa488-5'-cTAR-3'-Dabcyl oligonucleotide as substrate at 20 degree C incubated for 15 mins by fluorescence assay
[13] = Half life in mouse plasma at 3 uM by LC-MS/MS analysis; format: ADME, cell-free
[14] = tested on: Human immunodeficiency virus 1; test: Ratio of IC50 for NNRTI-resistant HIV1 12231 Nucleocapsid protein (11 to 55 residues) using Alexa488-5'-cTAR-3'-Dabcyl oligonucleotide as substrate to IC50 for HIV1 Nucleocapsid protein (11 to 55 residues) assessed as reduction in NC-induced cTAR DNA destabilization by measuring intrinsic fluorescence using Alexa488-5'-cTAR-3'-Dabcyl oligonucleotide as substrate at 20 degree C incubated for 15 mins by fluorescence assay
Cytochrome P450 2D6 = Cytochrome P450 2D6 (Homo sapiens, UniProt P10635); test: Inhibition of human microsomal CYP2D6 expressed in baculovirus infected insect cells using luciferin-ME as substrate preincubated with enzyme/substrate mixture for 30 mins followed by further incubation with NADPH for 30 mins by CYP450 luciferase Glo assay; format: ADME
[15] = Cytotoxicity against human HeLa cells assessed as reduction in cell viability; format: cell-based
[16] = Selectivity index, ratio of CC50 for human HeLa cells assessed as reduction in cell viability to EC50 for wild-type HIV1 NL4-3 infected in human TZM-bl cells infected with supernatants from virus-infected human MT2 cells treated with compound for 48 to 72 hrs assessed as reduction in viral replication after 2 days by bright Glo-luciferase reporter gene assay based BiCycle assay; format: toxicity; conditions: read-out: Ratio CC50/EC50; in short: as §1
[17] = tested on: Human immunodeficiency virus 1; test: Ratio of IC50 for INI-resistant HIV1 11845 Nucleocapsid protein (11 to 55 residues) using Alexa488-5'-cTAR-3'-Dabcyl oligonucleotide as substrate to IC50 for HIV1 Nucleocapsid protein (11 to 55 residues) assessed as reduction in NC-induced cTAR DNA destabilization by measuring intrinsic fluorescence using Alexa488-5'-cTAR-3'-Dabcyl oligonucleotide as substrate at 20 degree C incubated for 15 mins by fluorescence assay
[18] = tested on: Human immunodeficiency virus 1; test: Antiviral activity against PI-resistant HIV1 11808; format: functional, organism-based; conditions: Human immunodeficiency virus 1, 11808
Cytochrome P450 3A4 = Cytochrome P450 3A4 (Homo sapiens, UniProt P08684); test: Inhibition of human microsomal CYP3A4 expressed in baculovirus infected insect cells using luciferin-IPA as substrate preincubated with enzyme/substrate mixture for 30 mins followed by further incubation with NADPH for 30 mins by CYP450 luciferase Glo assay; format: ADME
[19] = Inhibition of HIV1 Nucleocapsid protein (11 to 55 residues) assessed as reduction in NC-induced cTAR DNA destabilization by measuring intrinsic fluorescence using Alexa488-5'-cTAR-3'-Dabcyl oligonucleotide as substrate at 20 degree C incubated for 15 mins by fluorescence assay; parameters: species or system Human immunodeficiency virus 1; conditions: read-out: IC50
In short: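 Fluorescence NC-inhibition assay following destabilisation of cTAR DNA, the complement of the HIV-1 transactivation response element, dual-labelled with Alexa488 dye and Dabcyl quencher. NC protein at 1 μM, so the lowest measurable IC50 is 0.5 μM.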

[20] = Cytotoxicity against phytohemagglutinin and interleukin-2-stimulated human PBMC cells assessed as reduction in cell viability measured after 7 days by MTS assay; format: cell-based
[21] = Oral bioavailability in C57BL/6 mouse at 5 mg/kg administered as single dose measured up to 24 hrs by LC-MS/MS analysis; format: ADME, organism-based; conditions: in vivo
In short: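 C57BL/6 mice were dosed 5 mg/kg orally, with a 2 mg/kg iv reference arm. Plasma was sampled at eight time points up to 24 h.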

[22] = Clearance in C57BL/6 mouse at 2 mg/kg, iv or 5 mg/kg, po administered as single dose measured up to 24 hrs by LC-MS/MS analysis; format: ADME, organism-based; conditions: in vivo
[23] = tested on: Human immunodeficiency virus 1; test: Ratio of IC50 for NRTI-resistant HIV1 7401 Nucleocapsid protein (11 to 55 residues) using Alexa488-5'-cTAR-3'-Dabcyl oligonucleotide as substrate to IC50 for HIV1 Nucleocapsid protein (11 to 55 residues) assessed as reduction in NC-induced cTAR DNA destabilization by measuring intrinsic fluorescence using Alexa488-5'-cTAR-3'-Dabcyl oligonucleotide as substrate at 20 degree C incubated for 15 mins by fluorescence assay
[24] = Half life in human plasma at 3 uM by LC-MS/MS analysis; format: ADME, cell-free

Sequence of Voltage-gated inwardly rectifying potassium channel KCNH2 (Q12809 whole entry): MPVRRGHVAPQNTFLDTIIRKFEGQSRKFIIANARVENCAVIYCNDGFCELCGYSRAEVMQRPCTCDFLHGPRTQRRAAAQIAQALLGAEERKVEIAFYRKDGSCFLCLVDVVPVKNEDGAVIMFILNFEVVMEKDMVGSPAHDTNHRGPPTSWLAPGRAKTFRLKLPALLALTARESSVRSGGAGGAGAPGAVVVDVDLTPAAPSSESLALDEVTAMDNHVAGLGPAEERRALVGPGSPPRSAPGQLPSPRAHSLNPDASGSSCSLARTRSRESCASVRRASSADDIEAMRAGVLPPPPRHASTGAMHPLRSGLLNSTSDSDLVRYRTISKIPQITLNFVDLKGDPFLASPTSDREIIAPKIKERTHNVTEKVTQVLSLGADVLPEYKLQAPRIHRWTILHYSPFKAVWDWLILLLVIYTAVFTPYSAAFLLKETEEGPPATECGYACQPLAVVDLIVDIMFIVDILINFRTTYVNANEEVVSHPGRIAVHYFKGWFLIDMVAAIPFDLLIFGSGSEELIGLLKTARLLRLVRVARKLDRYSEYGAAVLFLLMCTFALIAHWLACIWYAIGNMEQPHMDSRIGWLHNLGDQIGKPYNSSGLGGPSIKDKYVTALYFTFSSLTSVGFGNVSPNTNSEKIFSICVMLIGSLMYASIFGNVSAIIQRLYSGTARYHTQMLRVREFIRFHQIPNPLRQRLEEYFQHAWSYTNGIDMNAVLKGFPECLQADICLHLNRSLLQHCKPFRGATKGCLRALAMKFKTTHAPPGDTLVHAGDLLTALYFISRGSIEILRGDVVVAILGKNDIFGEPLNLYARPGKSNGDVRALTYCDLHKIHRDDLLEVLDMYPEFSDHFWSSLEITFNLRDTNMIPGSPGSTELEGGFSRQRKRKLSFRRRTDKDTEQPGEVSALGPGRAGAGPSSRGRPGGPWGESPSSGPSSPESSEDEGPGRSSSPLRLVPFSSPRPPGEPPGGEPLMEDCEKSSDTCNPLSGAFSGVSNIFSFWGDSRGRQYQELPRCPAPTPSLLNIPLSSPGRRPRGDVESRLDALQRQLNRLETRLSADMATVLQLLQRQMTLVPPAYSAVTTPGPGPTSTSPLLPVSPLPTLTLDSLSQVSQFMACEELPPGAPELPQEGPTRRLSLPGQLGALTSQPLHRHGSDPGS
Sequence of Cytochrome P450 2D6 (P10635 whole entry): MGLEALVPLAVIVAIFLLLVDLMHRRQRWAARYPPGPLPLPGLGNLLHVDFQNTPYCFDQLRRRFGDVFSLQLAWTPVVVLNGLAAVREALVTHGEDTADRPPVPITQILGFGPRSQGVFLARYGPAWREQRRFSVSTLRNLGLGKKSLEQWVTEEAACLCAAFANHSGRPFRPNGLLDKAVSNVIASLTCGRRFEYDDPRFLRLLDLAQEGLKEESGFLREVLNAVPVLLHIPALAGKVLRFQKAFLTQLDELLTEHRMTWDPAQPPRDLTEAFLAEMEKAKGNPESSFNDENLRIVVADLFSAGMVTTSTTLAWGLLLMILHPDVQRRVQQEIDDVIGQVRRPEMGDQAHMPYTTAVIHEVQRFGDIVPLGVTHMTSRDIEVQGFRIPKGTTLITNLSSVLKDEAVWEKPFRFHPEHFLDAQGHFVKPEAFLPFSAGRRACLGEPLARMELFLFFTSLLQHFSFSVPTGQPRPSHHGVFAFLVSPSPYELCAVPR
Sequence of Cytochrome P450 3A4 (P08684 whole entry, the tested form may be a part): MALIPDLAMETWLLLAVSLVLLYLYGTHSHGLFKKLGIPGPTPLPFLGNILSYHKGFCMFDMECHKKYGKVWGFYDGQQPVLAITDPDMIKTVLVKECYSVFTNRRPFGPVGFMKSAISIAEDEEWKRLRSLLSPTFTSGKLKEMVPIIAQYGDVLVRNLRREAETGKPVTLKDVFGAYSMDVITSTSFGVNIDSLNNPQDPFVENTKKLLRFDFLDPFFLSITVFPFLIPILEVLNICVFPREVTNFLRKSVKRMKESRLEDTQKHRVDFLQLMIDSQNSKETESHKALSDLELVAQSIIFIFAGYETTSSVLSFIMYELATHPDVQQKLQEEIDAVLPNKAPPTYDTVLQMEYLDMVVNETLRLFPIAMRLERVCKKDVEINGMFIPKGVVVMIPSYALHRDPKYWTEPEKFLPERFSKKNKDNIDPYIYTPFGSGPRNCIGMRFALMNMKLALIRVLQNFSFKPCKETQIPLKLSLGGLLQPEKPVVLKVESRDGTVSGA
Sequence of Human immunodeficiency virus type 1 integrase (Human immunodeficiency virus 1) (Q7ZJM1 as listed by the source): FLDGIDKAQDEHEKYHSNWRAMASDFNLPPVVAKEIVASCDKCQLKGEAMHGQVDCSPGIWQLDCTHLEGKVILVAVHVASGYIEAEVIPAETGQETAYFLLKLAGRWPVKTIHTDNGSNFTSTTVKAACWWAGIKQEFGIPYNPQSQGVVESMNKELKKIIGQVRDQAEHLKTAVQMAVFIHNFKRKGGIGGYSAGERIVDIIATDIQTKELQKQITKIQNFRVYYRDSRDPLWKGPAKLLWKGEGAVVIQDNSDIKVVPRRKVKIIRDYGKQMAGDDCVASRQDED

| Compound | half-life [1] [h] | IC50 (Cytochrome P450 1A2) [µM] | EC50 [2] [µM] | half-life at 3 µM [3] [h] | half-life at 3 µM [4] [h] | EC50 [5] [µM] | selectivity ratio at 7 days [6] | EC50 [7] [µM] | IC50 [8] [µM] | EC50 [9] [µM] | Vd [10] [L/kg] | Ratio IC50 [12] | half-life at 3 µM [13] [h] | Ratio IC50 [14] | IC50 (Cytochrome P450 2D6) [µM] | CC50 [15] [µM] | selectivity ratio [16] | Ratio IC50 [17] | EC50 [18] [µM] | IC50 (Cytochrome P450 3A4) [µM] | also measured |
| --- | --- | --- | --- | --- | --- | --- | --- | --- | --- | --- | --- | --- | --- | --- | --- | --- | --- | --- | --- | --- | --- |
| C[C@@H](NC(=O)c1nc(-c2nccc3ccccc23)nc(O)c1O)C1CCCCC1 | 1.1 | > 30 | 0.1 | 1.7 | 2.6 | 0.21 | 50 | 0.13 | > 30 | 0.09 | 0.8 | 1.6 | 3.7 | 2 | > 30 | 2.1 | 21 | 0.9 | 0.16 | > 30 | inhibition [11]: inactive; IC50 [19]: 4 µM; CC50 at 168 h [20]: 5 µM; bioavailability [21]: 26%; clearance [22]: 30.2 mL/min/kg; Ratio IC50 [23]: 1.3 |
| COc1ccnc(-c2nc(O)c(O)c(C(=O)N[C@H](C)C3CCCCC3)n2)c1 | 1.4 | > 30 | 0.04 | 1.9 | > 4 | 0.11 | 75 | 0.031 | > 30 | 0.09 | 0.8 | 1.4 | > 24 | 2.8 | > 30 | 3 | 75 | 2.3 | 0.056 | > 30 | half-life at 3 µM [24]: > 6 h; inhibition [11]: inactive; IC50 [19]: 22 µM; CC50 at 168 h [20]: 2.7 µM; bioavailability [21]: 25%; clearance [22]: 33.1 mL/min/kg; Ratio IC50 [23]: 0.8 |
| C[C@@H](NC(=O)c1nc(-c2cc(Cl)ccn2)nc(O)c1O)C1CCCCC1 | 3.1 | > 30 | 0.1 | 1.7 | > 4 | 0.08 | 25 | 0.01 | > 30 | 0.07 | 1.2 | 0.2 | > 6 | 0.8 | > 30 | 3 | 30 | 0.7 | 0.02 | > 30 | half-life at 3 µM [24]: > 6 h; IC50 [19]: 2 µM; CC50 at 168 h [20]: 2.5 µM; bioavailability [21]: 40%; clearance [22]: 37.1 mL/min/kg; Ratio IC50 [23]: 0.1 |
